ChEMBL document CHEMBL3124842, “Design, synthesis and evaluation of the antidepressant and anticonvulsant activities of triazole-containing quinolinones” (Eur J Med Chem, 2014)
The source made the active and inactive calls. No cut-off for these calls is given here.

How the values were obtained:
[1] = test system: Mus musculus; experiment: Antidepressant activity in KunMing mouse assessed as decrease in immobility time at 50 mg/kg, ip by forced swimming test relative to control; format: functional; parameters: scale not given: the % may be the effect or the level left; settings: route intraperitoneal
Outline: (§1)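 Compounds in DMSO given i.p. to mice, n = 8 per group. Dose was 50 mg/kg, or 10, 25 and 50 mg/kg in the dose-response study. After 30 min each mouse was placed in a water-filled cylinder (water 18 cm deep, 23–25 °C). Immobility (upright floating, only slight movements) was timed over the last 4 min of 6 min. %DID = (A − B)/A × 100, where A is control immobility and B is test immobility. Mean ± SEM; ANOVA with Dunnett's test versus control.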

[2] = test system: Mus musculus; experiment: Antidepressant activity in KunMing mouse at 50 mg/kg, ip by tail suspension test; format: functional, organism-based; parameters: dose 50 mg/kg
Outline: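 Male KunMing mice (22 ± 2 g, n = 8 per group), dosed i.p. at 50 mg/kg from a dimethylsulfoxide solution. Each mouse was hung by the tail above the floor with adhesive tape about 1-2 cm from the tail tip. Immobility, meaning completely motionless and hanging passively, was timed over the last 6 min of a 7 min session. Read-out was mean ± SEM, compared with control by ANOVA followed by Dunnett's test.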

[3] = test system: Mus musculus; experiment: Antidepressant activity in KunMing mouse assessed as immobility time at 50 mg/kg, ip by forced swimming test; format: functional; settings: route intraperitoneal; outline: as §1
[4] = test system: Mus musculus; experiment: Neurotoxicity in KunMing mouse assessed as motor impairment at 300 mg/kg, ip after 4 hrs by rotarod test; format: toxicity, organism-based; parameters: dose 300 mg/kg, route intraperitoneal; settings: in vivo
Outline: (§2)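 Mice were trained on a 3.2 cm diameter rotarod turning at 10 rpm, then given compounds in DMSO i.p. at 30, 100 or 300 mg/kg. Neurotoxicity = failure to stay on the rod for at least 1 min in each trial, checked at 0.5 and 4 h. Value is the minimal dose toxic in half or more of the mice.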

[5] = test system: Mus musculus; experiment: Neurotoxicity in KunMing mouse assessed as motor impairment at 300 mg/kg, ip after 0.5 hrs by rotarod test; format: toxicity, organism-based; parameters: dose 300 mg/kg, route intraperitoneal; settings: in vivo; outline: as §2
[6] = test system: Mus musculus; experiment: Anticonvulsant activity in ip dosed KunMing mouse assessed as protection against maximal electroshock-induced seizures after 4 hrs; format: functional; settings: read-out: MED
Outline: (§3)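 Mice (22 ± 2 g) given compounds in DMSO i.p. at 30, 100 and 300 mg/kg; seizures elicited by electroshock via ear stimulation. Protection = abolition of hind limb tonic extension, read at 0.5 and 4 h after injection. Value is the minimal dose active in half or more of the mice; 300 mg/kg was the top dose.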

[7] = test system: Mus musculus; experiment: Neurotoxicity in KunMing mouse at 50 mg/kg, ip; format: toxicity, organism-based; parameters: dose 50 mg/kg, route intraperitoneal; settings: in vivo
[8] = test system: Mus musculus; experiment: Anticonvulsant activity in KunMing mouse assessed as protection against maximal electroshock-induced seizures at 300 mg/kg, ip after 0.5 hrs; format: functional, organism-based; parameters: dose 300 mg/kg; outline: as §3
[9] = test system: Mus musculus; experiment: Anticonvulsant activity in KunMing mouse assessed as protection against maximal electroshock-induced seizures at 300 mg/kg, ip after 4 hrs; format: functional, organism-based; parameters: dose 300 mg/kg; outline: as §3
[10] = test system: Mus musculus; experiment: Neurotoxicity in ip dosed KunMing mouse assessed as motor impairment after 4 hrs by rotarod test; format: toxicity, organism-based; settings: in vivo; outline: as §2
[11] = test system: Mus musculus; experiment: Anticonvulsant activity in ip dosed KunMing mouse assessed as protection against maximal electroshock-induced seizures after 0.5 hrs; format: functional; settings: read-out: MED; outline: as §3
[12] = test system: Mus musculus; experiment: Anticonvulsant activity in KunMing mouse assessed as protection against maximal electroshock-induced seizures at 100 mg/kg, ip after 0.5 hrs relative to control; format: functional; settings: route intraperitoneal; outline: as §3
[13] = test system: Mus musculus; experiment: Neurotoxicity in ip dosed KunMing mouse assessed as motor impairment after 0.5 hrs by rotarod test; format: toxicity, organism-based; settings: in vivo; outline: as §2
[14] = test system: Mus musculus; experiment: Toxicity in KunMing mouse assessed as effect on locomotion at 50 mg/kg, ip by open-field test; format: organism-based; parameters: dose 50 mg/kg, route intraperitoneal; settings: in vivo
Outline: (§4)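 Mice (22 ± 2 g) given 50 mg/kg i.p. in DMSO; tested 30 min later in an open field, placed at the centre. Counts were taken of locomotion (line crossings), rearing (standing on hind legs) and grooming. Mean ± SEM; ANOVA with Bonferroni's test versus control.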

[15] = test system: Mus musculus; experiment: Antidepressant activity in KunMing mouse assessed as decrease in immobility time at 10 mg/kg, ip by forced swimming test; format: functional, organism-based; parameters: dose 10 mg/kg; outline: as §1
[16] = test system: Mus musculus; experiment: Toxicity in KunMing mouse assessed as effect on grooming at 50 mg/kg, ip by open-field test; format: organism-based; parameters: dose 50 mg/kg, route intraperitoneal; settings: in vivo; outline: as §4
[17] = test system: Mus musculus; experiment: Antidepressant activity in ip dosed KunMing mouse assessed as decrease in immobility time by forced swimming test; format: functional, organism-based; outline: as §1
[18] = test system: Mus musculus; experiment: Toxicity in KunMing mouse assessed as effect on rearing at 50 mg/kg, ip by open-field test; format: organism-based; parameters: dose 50 mg/kg, route intraperitoneal; settings: in vivo; outline: as §4
[19] = test system: Mus musculus; experiment: Antidepressant activity in KunMing mouse assessed as decrease in immobility time at 25 to 50 mg/kg, ip by forced swimming test; format: functional, organism-based; outline: as §1

Structure (SMILES) | Activity [1] [%] | Activity [2] | Time [3] [s] | Activity [4] | Activity [5] | minimal effective dose [6] [mg/kg] | Activity [7] | Activity [8] | Activity [9] | MTC [10] [mg/kg] | minimal effective dose [11] [mg/kg] | Activity [12] [%] | MTC [13] [mg/kg] | Activity [14] | Activity [15] | Activity [16] | Activity [17] | Activity [18] | Activity [19]
CNCCC(Oc1ccc(C(F)(F)F)cc1)c1ccccc1 (stereo not drawn) [FLUOXETINE] | 49.5 | Active | 65.9 |  |  |  |  |  |  |  |  |  |  |  |  |  |  |  | 
O=C1CCc2cc(-n3cnnc3)ccc2N1Cc1ccc(F)cc1 | 45.5 |  | 71.1 | Non-toxic | Non-toxic | 300 | Non-toxic | inactive |  |  |  |  |  |  |  |  |  |  | 
O=C1CCc2cc(-n3cnnc3)ccc2N1Cc1ccccc1Cl | 40.4 |  | 77.8 | Non-toxic | Non-toxic | 300 | Non-toxic | inactive |  |  |  |  |  |  |  |  |  |  | 
O=C1CCc2cc(-n3cnnc3)ccc2N1Cc1ccccc1 | 47.8 |  | 68.1 | Non-toxic | Non-toxic |  | Non-toxic | inactive | inactive |  |  |  |  |  |  |  |  |  | 
CCCCCCN1C(=O)CCc2cc(-n3cnnc3)ccc21 | 24.5 |  | 98.5 |  |  | 300 | Non-toxic |  |  | 300 | 100 | 100 | 300 |  |  |  |  |  | 
O=C1CCc2cc(-n3cnnc3)ccc2N1Cc1ccc(Cl)cc1 | 72.3 |  | 36.1 | Non-toxic | Non-toxic |  | Non-toxic | inactive | inactive |  |  |  |  |  |  |  |  |  | 
CCCCCCCN1C(=O)CCc2cc(-n3cnnc3)ccc21 | 40.3 |  | 77.9 |  |  |  | Non-toxic |  | inactive | 300 | 300 |  | 300 |  |  |  |  |  | 
CCCCCCCCN1C(=O)CCc2cc(-n3cnnc3)ccc21 | 35.8 |  | 83.3 |  | Non-toxic | 300 | Non-toxic |  |  | 300 | 300 |  |  |  |  |  |  |  | 
CCCCCCCCCCN1C(=O)CCc2cc(-n3cnnc3)ccc21 | 22.6 |  | 101 | Non-toxic | Non-toxic |  | Non-toxic | inactive | inactive |  |  |  |  |  |  |  |  |  | 
CCCCCN1C(=O)CCc2cc(-n3cnnc3)ccc21 | 0.5 |  | 129.8 |  |  |  | Non-toxic |  | inactive | 300 | 100 | 100 | 300 |  |  |  |  |  | 
O=C1CCc2cc(-n3cnnc3)ccc2N1Cc1ccccc1F | 72.7 | Active | 35.6 | Non-toxic | Non-toxic | 300 | Non-toxic | inactive |  |  |  |  |  | Non-toxic | inactive | Non-toxic | Dose-dependent effect | Non-toxic | Active
O=C1CCc2cc(-n3cnnc3)ccc2N1Cc1c(Cl)cccc1Cl | 15.7 |  | 111 | Non-toxic | Non-toxic |  | Non-toxic | inactive | inactive |  |  |  |  |  |  |  |  |  | 
CCCC(CCC)C(=O)[O-].[Na+] [VALPROATE SODIUM] |  |  |  | Non-toxic | Non-toxic |  |  |  | inactive |  | 300 |  |  |  |  |  |  |  | 
O=C1NC(=O)C(c2ccccc2)(c2ccccc2)N1 [PHENYTOIN] |  |  |  |  |  | 100 |  |  |  | 100 | 30 |  | 100 |  |  |  |  |  | 
O=C1CCc2cc(-n3cnnc3)ccc2N1Cc1cccc(Cl)c1 | 59.1 |  | 53.4 | Non-toxic | Non-toxic | 300 | Non-toxic | inactive |  |  |  |  |  |  |  |  |  |  | 
Cc1ccc(CN2C(=O)CCc3cc(-n4cnnc4)ccc32)cc1 | 39.6 |  | 78.8 | Non-toxic | Non-toxic |  | Non-toxic | inactive | inactive |  |  |  |  |  |  |  |  |  | 
O=C1CCc2cc(-n3cnnc3)ccc2N1Cc1cccc(C(F)(F)F)c1 | 37.2 |  | 93.3 | Non-toxic | Non-toxic | 300 | Non-toxic |  |  |  | 300 |  |  |  |  |  |  |  | 
O=C1CCc2cc(-n3cnnc3)ccc2N1Cc1ccc(Cl)cc1Cl | 18.9 |  | 105.8 | Non-toxic | Non-toxic | 300 | Non-toxic |  |  |  | 300 |  |  |  |  |  |  |  | 
CCCCN1C(=O)CCc2cc(-n3cnnc3)ccc21 | 46.4 |  | 70 |  | Non-toxic |  | Non-toxic | inactive | inactive | 300 |  |  |  |  |  |  |  |  | 
O=C1CCc2cc(-n3cnnc3)ccc2N1Cc1cccc(F)c1 | 67 |  | 43 | Non-toxic | Non-toxic |  | Non-toxic | inactive | inactive |  |  |  |  |  |  |  |  |  | 
COc1ccc(CN2C(=O)CCc3cc(-n4cnnc4)ccc32)cc1 | 6.8 |  | 121.6 | Non-toxic | Non-toxic |  | Non-toxic | inactive | inactive |  |  |  |  |  |  |  |  |  | 
CCCN1C(=O)CCc2cc(-n3cnnc3)ccc21 | 5.3 |  | 123.6 |  | Non-toxic |  | Non-toxic | inactive | inactive | 300 |  |  |  |  |  |  |  |  | 
